Results pooled from the literature.
Compare with care: the assays were run in different laboratories.
SLC6A2: Sodium-dependent noradrenaline transporter (SLC6A2, Homo sapiens, UniProt P23975)
CECR2: Chromatin remodeling regulator CECR2 (CECR2, Homo sapiens, UniProt Q9BXF3)
WNK4: Serine/threonine-protein kinase WNK4 (WNK4, Homo sapiens, UniProt Q96J92)

Compound	target	test	test system	setting	quantity	result
CC(C)(C)c1nc(-c2cccc(NS(=O)(=O)c3c(F)cccc3F)c2F)c(-c2ccnc(N)n2)s1	Mitotic checkpoint serine/threonine-protein kinase BUB1 beta (BUB1B, Homo sapiens, UniProt O60566)	enzyme activity, inhibitor, radiometric	–	1 µM	remaining activity	101%
CNC(=O)c1cc(Oc2ccc(NC(=O)Nc3ccc(Cl)c(C(F)(F)F)c3)cc2)ccn1	Fibroblast growth factor receptor 1 (FGFR1, Homo sapiens, UniProt P11362)	enzyme activity, inhibitor	–	10 µM	inhibition	99%
Clc1ccc(C(c2ccccc2)c2nnnn2CCCN2CCC(Cc3ccccc3)CC2)cc1 (stereo not drawn)	SLC6A2	transporter uptake, inhibitor	HEK293	1 µM	inhibition	93.4%
CCN1CCN(Cc2ccc(NC(=O)c3ccc(C)c(Oc4ccnc5[nH]ccc45)c3)cc2C(F)(F)F)CC1	Serine/threonine-protein kinase 10 (STK10, Homo sapiens, UniProt O94804)	target engagement in cells, inhibitor, chemoproteomics	A-375	5 µM	inhibition	-138%
Cc1cnc(Nc2ccc(OCCN3CCCC3)cc2)nc1Nc1cccc(S(=O)(=O)NC(C)(C)C)c1	CECR2	thermal stability, DSF	–	10 µM	ΔTm	0.12 °C
CC(=O)N[C@H]1CSSC[C@@H](C(=O)N[C@H](Cc2c[nH]c3ccccc23)C(N)=O)NC(=O)[C@@H](Cc2ccccc2)NC(=O)[C@H](CCCNC(=N)N)NC1=O	Melanocortin receptor 4 (MC4R, Homo sapiens, UniProt P32245)	cAMP, agonist	HEK293	3 min	Emax	0%
Clc1ccc(C(c2ccc(Cl)cc2)c2nnnn2CCCCN2CCN(Cc3ccccc3)CC2)cc1	SLC6A2	transporter uptake, inhibitor	HEK293	1 µM	inhibition	79%
Cc1cc(NC(=O)c2cccc3cc(-c4cccc5[nH]nc(N)c45)ccc23)ccc1F	Serine/threonine-protein kinase Chk2 (CHEK2, Homo sapiens, UniProt O96017, I157T)	enzyme activity, inhibitor	–	0.1 µM	activity vs control	72%
CCCOc1ccc(OC)c(F)c1C(=O)c1ccc(C(=O)N[C@@H]2CNC[C@H]2NC(=O)c2ccc3[nH]ncc3c2)cc1	cAMP-dependent protein kinase catalytic subunit PRKX (PRKX, Homo sapiens, UniProt P51817)	enzyme activity, inhibitor	–	0.1 µM	remaining activity	16%
Clc1ccc(C(c2ccccc2)c2nnnn2CCCN2CCC(CCc3ccccc3)CC2)cc1 (stereo not drawn)	SLC6A2	transporter uptake, inhibitor	HEK293	1 µM	inhibition	50.1%
Cc1ccc(C(=O)Nc2ccc(CN3CCN(C)CC3)c(C(F)(F)F)c2)cc1C#Cc1cnc2cccnn12	WNK4	enzyme activity, inhibitor	–	23.5 nM	remaining activity	93%
Nc1ncnc2occ(-c3ccc(NC(=O)Nc4cc(C(F)(F)F)ccc4F)cc3)c12	WNK4	cell-free assay, inhibitor	–	20 µM	remaining signal	17%
Clc1ccc(C(c2ccc(Cl)cc2)c2nnnn2CCCCN2CCC(Cc3ccc(Cl)c(Cl)c3)CC2)cc1	SLC6A2	transporter uptake, inhibitor	HEK293	1 µM	inhibition	41.1%
Oc1ccc(-c2nc(-c3ccncc3)c(-c3ccc(F)cc3)[nH]2)cc1	CECR2	thermal stability, DSF	–	10 µM	ΔTm	1.3 °C
NS(=O)(=O)c1ccc(Nc2nc(-c3ccc(F)cc3)c3ccccc3n2)cc1	CECR2	binding, competition with immobilised ligand	–	1 µM	remaining binding	79%
